Calls of active or inactive are those of the source. The rule behind the calls is not given here.

Assay [1] has as its target Metabotropic glutamate receptor 2 (Homo sapiens, UniProt Q14416). In words: Displacement of [3H]LY341495 from human mGluR2 receptor expressed in BHK cells.
For assay [2], the species on record is Rattus norvegicus. Briefly: Agonist activity at NMDA receptor in rat cortical membranes up to 1 mM by [3H]MK801 binding assay. In kind it is cell membranes. The essentials: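 [3H]MK801 binding to rat cortical membranes; agonist action read as potentiation of [3H]MK801 binding relative to basal, with glutamate/glycine as reference stimulants of binding.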

In assay [3] the target is T1, Glutamate NMDA receptor (Rattus norvegicus) (UniProt P35439+Q00959+Q00960+Q00961+Q62645+Q8VHN2+Q9R1M7). Conditions: Brain, Brain membranes.
In assay [4] the target is Glutamate NMDA receptor.
Assay [5] concerns the target Metabotropic glutamate receptor 5 (Homo sapiens, UniProt P41594). In words: Displacement of [3H]Quisqualate from human mGluR5 receptor expressed in BHK cells. In kind it is cell-based. In general terms: In a radioligand displacement assay an active substance lowers the binding of a labelled ligand.
Assay [6] in a line: Displacement of [3H]AMPA from AMPA receptor in rat brain membranes. In kind it is cell membranes.
Assay [7] has as its target Metabotropic glutamate receptor 4 (Homo sapiens, UniProt Q14833). In words: Displacement of [3H]L-AP4 from human mGluR4 receptor expressed in BHK cells.
Assay [8] deals with Metabotropic glutamate receptor 1 (Homo sapiens, UniProt Q13255). In words: Displacement of [3H]Quisqualate from human mGluR1A receptor expressed in BHK cells. In kind it is cell-based.
Assay [9] deals with T1, Glutamate NMDA receptor (Rattus norvegicus). In words: Antagonist activity at NMDA receptor in rat cortical membranes assessed as inhibition of [3H]MK801 binding in presence of glutamate and glycine. In kind it is cell membranes.
Assay [10] can be described thus: Displacement of [3H]kainic acid from kainate receptor in rat brain membranes. In kind it is cell membranes.

Metabotropic glutamate receptor 1, sequence (Q13255 whole entry): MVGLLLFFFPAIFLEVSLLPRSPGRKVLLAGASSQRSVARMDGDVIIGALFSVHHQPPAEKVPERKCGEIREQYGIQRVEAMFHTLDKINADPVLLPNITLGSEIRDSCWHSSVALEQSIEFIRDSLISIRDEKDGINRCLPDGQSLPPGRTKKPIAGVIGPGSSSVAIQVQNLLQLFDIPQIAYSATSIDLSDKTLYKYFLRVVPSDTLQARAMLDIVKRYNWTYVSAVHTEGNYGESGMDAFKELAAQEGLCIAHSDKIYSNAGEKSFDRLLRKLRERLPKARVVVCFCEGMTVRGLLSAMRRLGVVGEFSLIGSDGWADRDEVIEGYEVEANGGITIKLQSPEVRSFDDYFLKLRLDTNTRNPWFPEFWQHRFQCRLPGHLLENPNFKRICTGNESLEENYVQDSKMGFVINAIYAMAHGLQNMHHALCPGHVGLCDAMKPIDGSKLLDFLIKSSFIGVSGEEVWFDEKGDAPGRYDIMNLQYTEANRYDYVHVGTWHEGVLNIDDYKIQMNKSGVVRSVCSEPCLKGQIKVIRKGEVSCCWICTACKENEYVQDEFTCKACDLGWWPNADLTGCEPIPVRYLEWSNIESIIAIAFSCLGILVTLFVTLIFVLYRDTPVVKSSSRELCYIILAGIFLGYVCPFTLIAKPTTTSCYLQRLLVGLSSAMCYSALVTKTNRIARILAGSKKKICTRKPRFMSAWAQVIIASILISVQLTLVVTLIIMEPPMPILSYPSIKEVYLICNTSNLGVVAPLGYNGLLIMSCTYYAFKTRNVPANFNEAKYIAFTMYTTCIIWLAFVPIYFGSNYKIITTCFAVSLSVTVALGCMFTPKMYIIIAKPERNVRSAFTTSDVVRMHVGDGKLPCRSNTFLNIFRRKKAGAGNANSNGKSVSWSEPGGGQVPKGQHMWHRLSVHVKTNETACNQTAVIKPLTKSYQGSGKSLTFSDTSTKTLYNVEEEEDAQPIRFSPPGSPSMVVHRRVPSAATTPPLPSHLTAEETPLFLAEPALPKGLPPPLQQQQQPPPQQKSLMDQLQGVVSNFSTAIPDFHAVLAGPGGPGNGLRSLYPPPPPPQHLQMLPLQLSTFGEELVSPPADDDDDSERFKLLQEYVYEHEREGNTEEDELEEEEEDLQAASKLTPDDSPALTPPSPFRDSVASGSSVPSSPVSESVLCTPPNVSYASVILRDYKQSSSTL
Metabotropic glutamate receptor 4, sequence (Q14833 whole entry): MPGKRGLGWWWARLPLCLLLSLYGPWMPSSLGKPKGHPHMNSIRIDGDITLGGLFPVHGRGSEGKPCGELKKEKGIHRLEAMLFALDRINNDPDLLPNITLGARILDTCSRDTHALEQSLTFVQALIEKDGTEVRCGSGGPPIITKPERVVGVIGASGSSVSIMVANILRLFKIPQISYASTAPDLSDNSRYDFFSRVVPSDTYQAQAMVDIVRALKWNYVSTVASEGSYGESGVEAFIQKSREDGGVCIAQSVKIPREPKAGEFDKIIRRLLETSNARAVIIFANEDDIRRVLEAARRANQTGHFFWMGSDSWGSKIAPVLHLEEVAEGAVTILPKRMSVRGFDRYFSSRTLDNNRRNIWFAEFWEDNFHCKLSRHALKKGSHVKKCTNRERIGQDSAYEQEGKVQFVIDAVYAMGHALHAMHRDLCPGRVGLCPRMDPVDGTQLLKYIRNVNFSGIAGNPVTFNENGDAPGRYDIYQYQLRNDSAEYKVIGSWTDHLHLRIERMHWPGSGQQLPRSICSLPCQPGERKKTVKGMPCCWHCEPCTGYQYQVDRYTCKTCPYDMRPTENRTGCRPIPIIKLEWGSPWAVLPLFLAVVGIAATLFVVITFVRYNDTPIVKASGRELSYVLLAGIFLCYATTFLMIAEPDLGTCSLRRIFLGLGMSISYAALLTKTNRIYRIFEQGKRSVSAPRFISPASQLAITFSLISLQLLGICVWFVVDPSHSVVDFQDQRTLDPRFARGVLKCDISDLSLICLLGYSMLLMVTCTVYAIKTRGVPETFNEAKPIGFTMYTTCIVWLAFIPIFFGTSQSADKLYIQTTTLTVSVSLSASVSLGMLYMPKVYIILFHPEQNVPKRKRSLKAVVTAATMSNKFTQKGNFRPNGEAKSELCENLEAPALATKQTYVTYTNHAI
Metabotropic glutamate receptor 5, sequence (P41594 whole entry): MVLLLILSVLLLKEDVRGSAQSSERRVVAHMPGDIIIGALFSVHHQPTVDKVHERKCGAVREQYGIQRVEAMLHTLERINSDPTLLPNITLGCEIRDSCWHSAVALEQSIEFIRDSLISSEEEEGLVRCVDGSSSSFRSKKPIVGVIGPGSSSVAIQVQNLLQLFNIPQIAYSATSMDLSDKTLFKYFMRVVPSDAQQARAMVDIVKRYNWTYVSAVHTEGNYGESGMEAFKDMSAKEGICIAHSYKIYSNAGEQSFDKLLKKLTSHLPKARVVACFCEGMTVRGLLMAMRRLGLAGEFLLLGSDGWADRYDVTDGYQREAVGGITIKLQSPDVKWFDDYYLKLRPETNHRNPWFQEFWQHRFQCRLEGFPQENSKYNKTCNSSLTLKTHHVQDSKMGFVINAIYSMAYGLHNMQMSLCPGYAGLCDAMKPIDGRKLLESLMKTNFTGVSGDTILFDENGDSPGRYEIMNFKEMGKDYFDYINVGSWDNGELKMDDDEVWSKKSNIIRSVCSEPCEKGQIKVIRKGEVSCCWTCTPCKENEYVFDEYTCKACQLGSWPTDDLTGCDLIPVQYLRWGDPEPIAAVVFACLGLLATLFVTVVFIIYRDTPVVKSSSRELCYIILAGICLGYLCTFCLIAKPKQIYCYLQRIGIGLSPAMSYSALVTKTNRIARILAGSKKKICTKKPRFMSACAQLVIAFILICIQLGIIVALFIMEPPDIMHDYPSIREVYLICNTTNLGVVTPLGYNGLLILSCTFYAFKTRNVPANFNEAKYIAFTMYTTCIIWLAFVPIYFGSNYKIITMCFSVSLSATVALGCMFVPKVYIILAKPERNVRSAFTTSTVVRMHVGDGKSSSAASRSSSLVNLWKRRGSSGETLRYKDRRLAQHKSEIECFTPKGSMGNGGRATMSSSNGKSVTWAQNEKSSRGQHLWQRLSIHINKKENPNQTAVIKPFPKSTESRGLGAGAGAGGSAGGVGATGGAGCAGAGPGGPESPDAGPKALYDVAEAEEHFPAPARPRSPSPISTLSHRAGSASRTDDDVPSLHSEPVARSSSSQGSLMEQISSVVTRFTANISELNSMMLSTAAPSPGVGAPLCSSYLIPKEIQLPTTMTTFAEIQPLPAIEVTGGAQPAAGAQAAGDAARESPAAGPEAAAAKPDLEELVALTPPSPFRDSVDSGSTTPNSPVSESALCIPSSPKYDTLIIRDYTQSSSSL
Metabotropic glutamate receptor 2, sequence (Q14416 whole entry): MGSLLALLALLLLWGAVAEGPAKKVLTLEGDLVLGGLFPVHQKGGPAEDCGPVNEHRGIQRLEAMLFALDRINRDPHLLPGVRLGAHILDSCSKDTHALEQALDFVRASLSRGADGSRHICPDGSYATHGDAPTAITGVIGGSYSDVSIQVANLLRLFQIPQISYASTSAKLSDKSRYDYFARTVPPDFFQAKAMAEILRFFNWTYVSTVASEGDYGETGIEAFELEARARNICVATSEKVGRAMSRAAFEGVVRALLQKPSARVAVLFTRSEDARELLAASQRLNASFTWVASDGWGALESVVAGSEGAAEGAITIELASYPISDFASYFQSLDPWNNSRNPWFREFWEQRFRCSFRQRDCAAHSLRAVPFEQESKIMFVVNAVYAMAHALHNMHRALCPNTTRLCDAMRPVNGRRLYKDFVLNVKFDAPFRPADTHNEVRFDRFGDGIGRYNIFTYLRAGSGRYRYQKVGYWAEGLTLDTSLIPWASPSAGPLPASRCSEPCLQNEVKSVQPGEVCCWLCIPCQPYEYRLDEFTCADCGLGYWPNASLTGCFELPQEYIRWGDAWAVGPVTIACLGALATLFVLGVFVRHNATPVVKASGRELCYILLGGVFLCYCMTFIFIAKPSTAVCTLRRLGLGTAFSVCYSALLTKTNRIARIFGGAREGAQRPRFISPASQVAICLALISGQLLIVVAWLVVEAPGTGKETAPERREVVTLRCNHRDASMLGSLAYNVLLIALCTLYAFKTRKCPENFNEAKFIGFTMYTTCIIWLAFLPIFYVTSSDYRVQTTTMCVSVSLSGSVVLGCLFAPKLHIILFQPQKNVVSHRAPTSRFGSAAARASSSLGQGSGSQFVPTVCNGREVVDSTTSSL

A word on the Ki: it is the equilibrium dissociation constant of an inhibitor or competing ligand from its target. A lower Ki goes with higher affinity. Regarding `N[C@H](CC12CC(C(=O)O)(C1)C2)C(=O)O`, the inhibition constant Ki in assay [1] is above 1000 µM; in assay [4], 29 µM; in assay [5], 336 µM; in assay [6] it was above 300 µM; in assay [7] it was above 1000 µM; in assay [8], 210 µM. Also, the Ki in assay [10] was above 300 µM. Also, the result in assay [2] and in [9] was inactive. The compound further had a logKi in assay [3] of 1.46.

Regarding `O=C(O)[C@H]1CN(CCCP(=O)(O)O)CCN1`, the Activity in assay [9] was found to be 103 nM.

Regarding `N[C@@H](CCP(=O)(O)O)C(=O)O`, the inhibition constant (Ki) in assay [1] is above 1000 µM; in assay [4] it was above 300 µM; in assay [5], above 1000 µM; in assay [6], above 1000 µM; in assay [7], 0.16 µM; in assay [8] it was above 1000 µM. Moreover, in assay [10], the inhibitory constant (Ki) was above 1000 µM.

For the compound `N[C@@H](CC12CC(C(=O)O)(C1)C2)C(=O)O`, the inhibition constant (Ki) was above 1000 µM in [1]; above 300 µM in [4]; above 300 µM in [5]; above 300 µM in assay [6]; above 1000 µM in [7]; above 1000 µM in assay [8]. In [10], this compound showed a Ki above 300 µM. The outcome in [2] and in assay [9] was inactive. In addition, the logKi in assay [3] stood at 2.48.

For the origin of these results see ChEMBL document CHEMBL1139317, “Design, synthesis and biological evaluation of novel bicyclo[1.1.1]pentane-based omega-acidic amino acids as glutamate receptors ligands” (Bioorg Med Chem, 2009).
